Data reported in the EternaBench riboswitch data.

System: MS2 coat protein
Test: apparent Kd, MS2 coat protein; higher = weaker binding; RNA-MaP array; FMN 200 µM where present
In short: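 Each design was made on Illumina sequencing-chip clusters by stalled E. coli RNA polymerase and titrated with SNAP-549-labelled MS2 coat protein from 0.7 or 1.5 nM, doubling to 3 µM, in the absence and then the presence of constant ligand. The buffer was 100 mM Tris-HCl pH 7.5, 80 mM KCl, 4 mM MgCl2, BSA, DTT, yeast tRNA and Tween-20. The apparent Kd is the median of filtered per-cluster fits of binding curves, with green signal normalised to red-channel RNA signal and control-cluster median Fmax.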

[1] = designed as: OFF switch for flavin mononucleotide, no ligand
[2] = ligand present: flavin mononucleotide, designed as: OFF switch for flavin mononucleotide
[3] = designed as: ON switch for flavin mononucleotide, no ligand
[4] = ligand present: flavin mononucleotide, designed as: ON switch for flavin mononucleotide

| Sequence | apparent Kd [1] [nM] | apparent Kd [2] [nM] | apparent Kd [3] [nM] | apparent Kd [4] [nM] |
| --- | --- | --- | --- | --- |
| AGAGCCUCGUGAGGAUAUACAUGAGGAUCACCCAUGUAAAUGAAAGAUACGUCGAAACGACGAAUGUAGAAGGCACGAGGCUCA | 17.8 | 65.9 |  |  |
| AAUUUACAGGCAGGAUAUACAUGAGGAUCACCCAUGUAAUCAUAUGAUAUUUUUUUUGUAUGAGUGUAGAAGGGCCAAAUAAAA | 7.79 | 7.99 |  |  |
| UGUAUAUAGGCAGGAUAUACAUGAAUAUAUAUGAUGUAGUAUGAUGUAACAUGAGGAUCACCCAUGUAGAAGGGCCAAUAUAUA | 40.8 | 135 |  |  |
| GCACUGGAUGUAGGAUAUCAGGACGAUAAGUCCUGAGAAGGACAUGAGGAUCACCCAUGUAAACCUCACCAGUGCUAUAAUAUA | 15.5 | 21.1 |  |  |
| AUGACAUGCAGAGCGCAACGGCGUACAUGAGGAUCACCCAUGUAGGAUAUACUACACAAAGUGUAGUAGAAGGACAUGCGACGG | 30.8 | 50.8 |  |  |
| ACAUGAGGAUCACCCAUGUAUUACAUGGUUUAGUUUAUUAACAGAAGGCGAAAUUACCACUUUUUCGAGGAUAUGUAUUCUAUA | 71 | 64.2 |  |  |
| UGGUGAAUUGAGAAGGGAACAGAUGUAGCUCCACAUGAGGAUCACCCAUGUUCAGGAUAUCAGUGCCCGACCUUGAGCGGUCGC | 7.92 | 11.8 |  |  |
| AAAAAACAUGAGGAUCACCCAUGUAAGGAUAUCGUGCAGAAAAAAAAAAAAAACUGCACGAGAAGGUACUUGGA | 81 | 143 |  |  |
| GUUAAUUUCGAAGGAUAUGGAUACAUGAGGAUCACCCAUGUAUAAAAUGAGAUCUAUUAUAUGAUCCAGAAGGUCGUUUUUUAU | 36.5 | 69.6 |  |  |
| CUUUCGUGAGGAUAUCAGUAGUAAAAAAAUAAAAUUACUACUGAGAAGGCACAUGAGGAUCACCCAUGUUCCUC | 21.8 | 143 |  |  |
| GGUUGGCGAGGAUAUACAUGAGGAUCACCCAUGUGGUCCUGCGGUGGUCUCGCCCUUUGUAGAAGGCGCGGGUC | 35.7 | 30.6 |  |  |
| CUGGUUGUCGUAGGAUAUGUAGGAUAUUCCUACAUGAGGAUCACCCAUGUUCGCAUGGAAGAAAGACAGAAGGACGAUGACCAG |  |  | 816 | 50.2 |
| GCACUGGAUGUAGGAUAUCAGGACGAUAAGUCCUGAGAAGGACAUGAGGAUCACCCAUGUGCUUAAACCAGUGCAUAUAAUAUA | 12.2 | 18.4 |  |  |
| AUGGUUCUCGUAGGAUAUGUAGGAUAUGCCUACAUGAGGAUCACCCAUGUUCGCAUGGCAGAAGGACAGAAGGACGAUCACCAA |  |  | 365 | 19.2 |
| UCAGUAGAGUCAGGAUAUACGUUAAAAUUUCCUCACAUGAGGAUCACCCAUGUAGAAGGGACUCUACUGUAAGUCGGAAACGAC | 35.2 | 686 |  |  |
| UUUUAACAUGAGGAUCACCCAUGUGAGGAUAUCGAAAUUUAUAUUUAUAUUUAUAAUACGAGAAGGCACAUUUU | 80.3 | 93.6 |  |  |
| AAAAAGUCAGGAUAUGCUUAUAAUAAGAAAAUUAGAGAUAUGCAGAAGGGACAUGAGGAUCACCCAUGUAAAAA | 35.3 | 37.8 |  |  |
| AAGAAGUCAGGAUAUGCAUGGCGGGACUUGCGUCGUGGCGUGCAGAAGGGACAUGAGGAUCACCCAUGUGGAGA | 124 | 249 |  |  |
| AUACAAAGCACAGGAUAUGGGAGUGAGAAUCAUGCUGCGAAUUGAUUCGGACCAGAAGGGUGCACAUGAGGAUCACCCAUGUAC |  |  | 185 | 77.6 |
| GAAUUCUCAGGAUAUGUGCGAAGUUACAUGAGGAUCACCCAUGUUAGCCCGUGUCUUUGAGCAGAAGGGAGAGGCU | 14 | 13.6 |  |  |
| AAACAUGUCCGAGGAUAUCUGAGAUCAUUUUCAAGAGAAGGCGGACAUGAGGAUCACCCAUGUCUCUCCUCAUCAACUCCAAAG | 7.22 | 35.6 |  |  |
| UAUCGUUCCGAGGAUAUGAGGCGACUGGCGCGAUCAGAAGGCGGAACAUGAGGAUCACCCAUGUUCCUUACCUU | 12.2 | 20.5 |  |  |
| CCUCAACAGUAGGAUAUCAUAUAACUAUUGUGAUGAGAAGGACUGACAUGAGGAUCACCCAUGUUAACGUGAUA | 18 | 24.9 |  |  |
| CCUCUGUAAGGAUAUACGGAGACCACUGGAAUCAGUGGAAAGUAGAAGGUACAUGAGGAUCACCCAUGUGAGAA | 86.6 | 151 |  |  |
| AAGUUUGUACGAGGAUAUCAGUUGUUUCUAAAUUCAACAUGAGGAUCACCCAUGUAGCAAUGGAGUGAGAAGGCGUGUGGGCAA |  |  | 457 | 240 |
| UCGGCGCGAGGAUAUACGUUUGCUUUUUUGGGUCGUUGCGUACAUGAGGAUCACCCAUGUAGAAGGCGCGCCGC | 27.4 | 187 |  |  |
| GGUACUCAAAGAGUACUGAGUCGAACAUGAGGAUCACCCAUGUAGGAUAUGCGAGUUUUGAAUUUGCAGAAGGACAUUUUUAGC | 8.88 | 9.59 |  |  |
| GCACAUGAUACAGGAUAUGUAUUGGUAUUUAUAUACAGUUAUAUAAUAUUUACAGAAGGGUAUACAUGAGGAUCACCCAUGUGC | 81.3 | 41.7 |  |  |

| Sequence | apparent Kd [1] [nM] | apparent Kd [2] [nM] | apparent Kd [3] [nM] | apparent Kd [4] [nM] |
| --- | --- | --- | --- | --- |
| GUAGGCGACCAGAAGGGUGACAUGAGGAUCACCCAUGUAGAUGUGUUCCCGCUUGGGAGCCGUCCACAGGAUAUGGUUGGUUAU |  |  | 49.9 | 74.5 |
| GGAUAGGACAGAGGAUAUAGGUGCUAGAGAUACUAGCAAAAUUUCCUCACAUGAGGAUCACCCAUGUAGAAGGCUGUCCUAUCG | 11.5 | 25.4 |  |  |
| UGAUCUUGAGUCAGGAUAUGCUGGUUUUUUUUUUAGCAGAAGGGACAUGAGGAUCACCCAUGUUCUCACUUUUU | 16.1 | 20.2 |  |  |
| UGUCGGAGCAGAGGAUAUUACAUGAGGAUCACCCAUGUAUGAACCAAUAGCUGGAAACAGCAAUGUAAGAAGGCUCCUCCGACA | 6.18 | 20.5 |  |  |
| GACAUGAGGAUCACCCAUGUCCAUGCAAGAGUAGUUGAGACCAGAAGGACCUUGCGGAGCGCAGGGUAGGAUAUGGAGCCCUCA |  |  | 36.3 | 8.75 |
| UUCAUCAAUGAAGGAUAUCUAUGUCCAACAUGAGGAUCACCCAUGUUGAGGAUUACCUAUGUGUAGGAGAAGGUCAAUAUAACU |  |  | 6.53 | 5.93 |
| ACGUGUUAUACAGGAUAUGUUUAGGUACAAUCAUCCAGCUAUUAAUUUAUUACAGAAGGGUAAACAUGAGGAUCACCCAUGUCA | 26 | 15.9 |  |  |
| ACAUGAGGAUCACCCAUGUUAUCCGGGACUUCAAUUGUAUCUAGAAGGCUGUCUGCUUGUUAGUCAGAGGAUAUAGAUUCAAAU | 12.4 | 11.1 |  |  |
| GUGUAGAUAGGAUAUGCUGGAAUCUAGCGAAGCUAGGUUCUACAUGAGGAUCACCCAUGUAGAAGGGUCUACAC | 33.4 | 22.6 |  |  |
| UUUAUGAAGAUUCGUCAAUACAGUUAGGAUAUGAGAGACAUGAGGAUCACCCAUGUGCAUGUUGAUUAGAAGGAACAAUUAUCU | 19.1 | 16.9 |  |  |
| AAAAAACAUGAGGAUCACCCAUGUGAAAAUAUGGGAGGAUAUACAAACACGAAAGUGAAAGUAGAAGGCCUAAAAA |  |  | 97 | 25.6 |
| GGUCCAUCUGUUAGGAUAUGCUUUGGGCUUCCGCAGUAGAAGGAACAUGAGGAUCACCCAUGUCCGAUGCCGUA | 20.4 | 25.4 |  |  |
| CUGAGUAGUCAGGAUAUGCUGUACAAAAGUACAGCAGAAGGGAUUACAUGAGGAUCACCCAUGUUUACUUCAUG | 44.8 | 209 |  |  |
| GCCUUAUCCGUCAGGAUAUACAUUUGUUAGUUGUUGUAGAAGGGACAUGAGGAUCACCCAUGUACAUUACAUUG | 19.4 | 22.4 |  |  |
| UGUCGGAGUAGAGGAUAUUACAUGAGGAUCACCCAUGUAUGAACCAAUAGCUGGAAACAGCAAUGUAAGAAGGCUGCUCCGACA | 8.91 | 110 |  |  |
| GGACGACACAUCUACAUGAGGAUCACCCAUGUCAAAAGACAUGAGGAUAUGCUACCUAAUUGGUAGCAGAAGGCAUGGUCGUCC |  |  | 1370 | 67.2 |
| UGGUACUAGGGAGGAUAUGGGAAGAUACAUGAGGAUCACCCAUGUUUAAGAAUGCCGAGAGGCAACUAGAAGGCCCUAGUACCA |  |  | 529 | 19.2 |
| CUUGUGUUAGGAUAUGCGCCCUGCAAAAGCAAGGCCAGAGAGCAGAAGGAACAUGAGGAUCACCCAUGUGUGAC | 55.8 | 57.7 |  |  |
| GGAGCAUAUGUCAGGAUAUCGUGGUCGAUAGAUCACGAGAAGGGACAUGAGGAUCACCCAUGUCAGUCCGCUCC | 14.3 | 20.7 |  |  |
| AAGACACAUCUAGGAUAUGGUGAUGCUCAGAACACAUGAGGAUCACCCAUGUAGCUUGUGUAUAAUCAGAAGGAGAACCGUGUA |  |  | 36.4 | 259 |
| UCCUCACAUGAGGAUCACCCAUGUCAGGAUAUAGGAGAUGGCAGAAAUCCUGCCAUCGCUAGAAGGGACUGGCA | 43.8 | 154 |  |  |
| ACAUGAGGAUCACCCAUGUAAUAACAUCGGUUAUACGAAAGUGAGGAUAUCGAUCAGGCAUAUUACGAGAAGGCACAAUAGGGA |  |  | 41.3 | 43.2 |
| CGCACUUAUAGAGGAUAUGUUGUACAUGAGGAUCACCCAUGUGUUUUUGUAUCAAUAUUAGUGAAACAGAAGGCUAUUUGUGCG | 5.76 | 4.96 |  |  |
| ACUAGAAGCGUGAGAUAUCACAUGAGGAUCACCCAUGUGACACAGGAUAUAACAAUAUCAGAAGGUUAGAAGGGUGAGCACGCC |  |  | 164 | 45.6 |
| GGGUACAUCGGAGGAUAUCAUGUAAGUACAUGAGGAUCACCCAUGUCGAUGGAGACAUCGGAGAUUGAGAAGGCCGAUGUACCG |  |  | 152 | 8.71 |
| CCCUCACAUGAGGAUCACCCAUGUUAGGAUAUCUACCAGGAGCUUUGAAUUGCCCAACGGAGAAGGAACGUGCA | 16.9 | 17.4 |  |  |
| AAAAUGUCAGGAUAUGCGAAGGCGUCUGAUAGACGAGGCUAGCAGAAGGGACAUGAGGAUCACCCAUGUAAAAA | 52.6 | 152 |  |  |
